Consider six compounds from ChEMBL document CHEMBL1933064, “Synthesis and evaluation of potential inhibitors of human and Escherichia coli histidine triad nucleotide binding proteins” (Bioorg Med Chem Lett, 2012).

Assay [1] is described as follows: Non-competitive inhibition of Escherichia coli HinT using tryptamine 5'-adenosine phosphoramidate as substrate compound pre-incubated for 30 secs prior substrate addition measured for 2 mins by Dixon plot analysis. The procedure, abridged:
(§1)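 Phosphoramidase assay on fluorogenic tryptamine 5'-adenosine phosphoramidate (TpAd), ecHinT or hHint1 enzyme. Enzyme pre-incubated with inhibitor 30 s at 25 °C, then substrate added. Hydrolysis followed as fluorescence rise (excitation 280 nm, emission 360 nm) over 2 min. HEPES buffer pH 7.2, 25 °C; Ki derived from rates versus concentration.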

In assay [2] the test system is Escherichia coli. Description: Growth inhibition of Escherichia coli BW25113 at 100 uM after 40 hrs in presence of glucose as sole carbon source. It is filed as functional, organism-based.
The test system of assay [3] is Escherichia coli. Description: Inhibition of HinT in Escherichia coli BW25113 assessed as impaired growth at 100 uM after 40 hrs in presence of D,L-alanine as sole carbon source.
Assay [4] has as its target Adenosine 5'-monophosphoramidase HINT1 (Homo sapiens, UniProt P49773). Description: Non-competitive inhibition of human HinT1 using tryptamine 5'-adenosine phosphoramidate as substrate compound pre-incubated for 30 secs prior substrate addition measured for 2 mins by Dixon plot analysis. A digest of the protocol: as §1

Active and inactive are the calls of the source. The rule behind the calls is not given here.

Regarding `Cc1cn([C@H]2C[C@H](N)[C@@H](COC(=O)NCCc3c[nH]c4ccccc34)O2)c(=O)[nH]c1=O`, the Ki in assay [1] was determined as 122 µM; in assay [4] it was 139 µM. In the assay with Escherichia coli [2], the “growth inhibition (GI)” value is “inactive”. Besides, in the assay on Escherichia coli [3], the inhibition entry is “Active”.
Turning to `Cc1cn([C@H]2C[C@H](N=[N+]=[N-])[C@@H](COC(=O)NCCc3c[nH]c4ccccc34)O2)c(=O)[nH]c1=O`, the Ki worked out at 565 µM in assay [1] and 715 µM in assay [4].
For `Nc1ncnc2c1ncn2[C@@H]1O[C@H](COC(=O)CCc2c[nH]c3ccccc23)[C@@H](O)[C@H]1O`, in that order: 375 µM and 400 µM.
In the same order, the values of `Nc1ncnc2c1ncn2[C@@H]1O[C@H](COC(=O)CCCc2c[nH]c3ccccc23)[C@@H](O)[C@H]1O` are 393 µM and 457 µM.
On to `Nc1ncnc2c1ncn2[C@@H]1O[C@H](COC(=O)NCCc2c[nH]c3ccccc23)[C@@H](O)[C@H]1O`, for which the Ki in assay [1] was 73 µM; in assay [4], 103 µM. For the same compound, in the assay with Escherichia coli [2], the “growth inhibition (GI)” value was “inactive”. The inhibition result with Escherichia coli [3] is “Active”.
For `Nc1nc2c(ncn2[C@@H]2O[C@H](COC(=O)NCCc3c[nH]c4ccccc34)[C@@H](O)[C@H]2O)c(=O)[nH]1`, in that order: 42 µM, 34 µM, “inactive” and “Active”.
